Laboratory results published in ChEMBL document CHEMBL4330069, “Boosting the efficacy of anti-MRSA β-lactam antibiotics via an easily accessible, non-cytotoxic and orally bioavailable FtsZ inhibitor” (Eur J Med Chem, 2019).
Values after ≈ are worked out from the molar mass of the structure shown.

Columns and labels:
Staphylococcus aureus [1] = test: Synergistic antibacterial activity against multidrug-resistant Staphylococcus aureus isolate 3332 assessed as fractional Inhibitory concentration index in presence of amoxicillin by broth microdilution assay; type: functional
Staphylococcus aureus [2] = test: Synergistic antibacterial activity against multidrug-resistant Staphylococcus aureus isolate 2895 assessed as fractional Inhibitory concentration index in presence of amoxicillin by broth microdilution assay; type: functional
Staphylococcus aureus [3] = test: Synergistic antibacterial activity against multidrug-resistant Staphylococcus aureus isolate 2728 in presence of cloxacillin by broth microdilution assay; type: functional
How it was run: (§1)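 CLSI broth microdilution on clinical MRSA isolates. MICs were measured for the β-lactam alone, the test agent alone and the two combined. Compounds were dissolved in DMSO, and growth inhibition was scored by eye. FIC index is the sum, over both agents, of MIC in combination divided by MIC alone. An FIC index ≤0.5 was taken as synergy.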

Staphylococcus aureus [4] = test: Synergistic antibacterial activity against multidrug-resistant Staphylococcus aureus isolate 254 assessed as fractional Inhibitory concentration index in presence of cefuroxime by broth microdilution assay; type: functional
Staphylococcus aureus [5] = test: Synergistic antibacterial activity against multidrug-resistant Staphylococcus aureus isolate 231 in presence of amoxicillin by broth microdilution assay; type: functional
How it was run: (§2)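 Clinical MRSA isolate panel; compound and β-lactam tested alone and in combination by CLSI broth microdilution, compounds dissolved in DMSO, growth inhibition scored by eye, run in duplicate. FIC index = FIC(compound) + FIC(drug), each the MIC in combination divided by the MIC alone; an index ≤ 0.5 was called synergy.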

Staphylococcus aureus [6] = test: Antibacterial activity against multidrug-resistant Staphylococcus aureus isolate 3267 by broth microdilution assay; type: functional
How it was run: (§3)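 Broth microdilution MIC per CLSI guidelines against clinical MRSA isolates, for β-lactams and test compound alone and in combination. Compounds were dissolved in DMSO. Growth was read by eye, in duplicate. FIC index = FIC(compound) + FIC(drug); synergy defined as FIC index ≤0.5.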

Staphylococcus aureus [7] = test: Synergistic antibacterial activity against multidrug-resistant Staphylococcus aureus isolate 3411 assessed as fractional Inhibitory concentration index in presence of cloxacillin by broth microdilution assay; type: functional
Staphylococcus aureus [8] = test: Antibacterial activity against multidrug-resistant Staphylococcus aureus isolate 417 by broth microdilution assay; type: functional; how it was run: as §3
Staphylococcus aureus [9] = test: Synergistic antibacterial activity against multidrug-resistant Staphylococcus aureus isolate 1344 in presence of cefuroxime by broth microdilution assay; type: functional; how it was run: as §2
Staphylococcus aureus [10] = test: Synergistic antibacterial activity against multidrug-resistant Staphylococcus aureus isolate 417 in presence of methicillin by broth microdilution assay; type: functional
Staphylococcus aureus [11] = test: Synergistic antibacterial activity against multidrug-resistant Staphylococcus aureus isolate 85 assessed as fractional Inhibitory concentration index in presence of amoxicillin by broth microdilution assay; type: functional
[12] = AUC (0 to infinity) in Sprague-Dawley rat at 50 mg/kg, po by UPLC-MS/MS analysis; type: ADME, organism-based; parameters: dose 50 mg/kg, route oral, time infinity; details: in vivo
Staphylococcus aureus [13] = test: Synergistic antibacterial activity against multidrug-resistant Staphylococcus aureus isolate 2728 in presence of methicillin by broth microdilution assay; type: functional; how it was run: as §1
Staphylococcus aureus [14] = test: Synergistic antibacterial activity against multidrug-resistant Staphylococcus aureus isolate 1402 assessed as fractional Inhibitory concentration index in presence of cloxacillin by broth microdilution assay; type: functional
How it was run: (§4)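 CLSI broth microdilution run on clinical MRSA isolates with each β-lactam alone, the test agent alone, and the two combined; agents dissolved in DMSO. Growth inhibition was read by eye. FIC index = FIC(compound) + FIC(β-lactam), where each FIC is the MIC in combination divided by the MIC alone. An index ≤0.5 was taken as synergy.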

Staphylococcus aureus [15] = test: Synergistic antibacterial activity against multidrug-resistant Staphylococcus aureus isolate 1136 assessed as fractional Inhibitory concentration index in presence of amoxicillin by broth microdilution assay; type: functional; how it was run: as §4
Staphylococcus aureus [16] = test: Synergistic antibacterial activity against multidrug-resistant Staphylococcus aureus isolate 85 in presence of amoxicillin by broth microdilution assay; type: functional
Staphylococcus aureus [17] = test: Synergistic antibacterial activity against multidrug-resistant Staphylococcus aureus isolate 417 in presence of cefuroxime by broth microdilution assay; type: functional
Staphylococcus aureus [18] = test: Synergistic antibacterial activity against multidrug-resistant Staphylococcus aureus isolate 1749 assessed as fractional Inhibitory concentration index in presence of meropenem by broth microdilution assay; type: functional; how it was run: as §4
Staphylococcus aureus [19] = test: Antibacterial activity against multidrug-resistant Staphylococcus aureus isolate 2516 by broth microdilution assay; type: functional; how it was run: as §3
Staphylococcus aureus [20] = test: Antibacterial activity against multidrug-resistant Staphylococcus aureus isolate 757 by broth microdilution assay; type: functional; how it was run: as §3
Staphylococcus aureus [21] = test: Synergistic antibacterial activity against multidrug-resistant Staphylococcus aureus isolate 256 assessed as fractional Inhibitory concentration index in presence of amoxicillin by broth microdilution assay; type: functional
Staphylococcus aureus [22] = test: Synergistic antibacterial activity against multidrug-resistant Staphylococcus aureus isolate 256 in presence of methicillin by broth microdilution assay; type: functional; how it was run: as §1
Staphylococcus aureus [23] = test: Synergistic antibacterial activity against multidrug-resistant Staphylococcus aureus isolate 3332 assessed as fractional Inhibitory concentration index in presence of meropenem by broth microdilution assay; type: functional
Staphylococcus aureus [24] = test: Synergistic antibacterial activity against multidrug-resistant Staphylococcus aureus isolate 231 in presence of meropenem by broth microdilution assay; type: functional; how it was run: as §2
Staphylococcus aureus [25] = test: Synergistic antibacterial activity against multidrug-resistant Staphylococcus aureus isolate 254 assessed as fractional Inhibitory concentration index in presence of amoxicillin by broth microdilution assay; type: functional
Staphylococcus aureus [26] = test: Synergistic antibacterial activity against multidrug-resistant Staphylococcus aureus isolate 2901 assessed as fractional Inhibitory concentration index in presence of methicillin by broth microdilution assay; type: functional
Staphylococcus aureus [27] = test: Synergistic antibacterial activity against multidrug-resistant Staphylococcus aureus isolate 2895 in presence of meropenem by broth microdilution assay; type: functional; how it was run: as §1
Staphylococcus aureus [28] = test: Synergistic antibacterial activity against multidrug-resistant Staphylococcus aureus isolate 2895 in presence of amoxicillin by broth microdilution assay; type: functional; how it was run: as §1
Staphylococcus aureus [29] = test: Synergistic antibacterial activity against multidrug-resistant Staphylococcus aureus isolate 200 in presence of cefuroxime by broth microdilution assay; type: functional; how it was run: as §2
Staphylococcus aureus [30] = test: Synergistic antibacterial activity against multidrug-resistant Staphylococcus aureus isolate 417 in presence of cloxacillin by broth microdilution assay; type: functional
Staphylococcus aureus [31] = test: Antibacterial activity against multidrug-resistant Staphylococcus aureus isolate 3589 by broth microdilution assay; type: functional; how it was run: as §3
Staphylococcus aureus [32] = test: Synergistic antibacterial activity against multidrug-resistant Staphylococcus aureus isolate 85 assessed as fractional Inhibitory concentration index in presence of cefuroxime by broth microdilution assay; type: functional
Staphylococcus aureus [33] = test: Synergistic antibacterial activity against multidrug-resistant Staphylococcus aureus isolate 3580 assessed as fractional Inhibitory concentration index in presence of meropenem by broth microdilution assay; type: functional
Staphylococcus aureus [34] = test: Synergistic antibacterial activity against multidrug-resistant Staphylococcus aureus isolate 1717 assessed as fractional Inhibitory concentration index in presence of amoxicillin by broth microdilution assay; type: functional; how it was run: as §4
Staphylococcus aureus [35] = test: Synergistic antibacterial activity against multidrug-resistant Staphylococcus aureus isolate 3580 in presence of amoxicillin by broth microdilution assay; type: functional
Staphylococcus aureus [36] = test: Synergistic antibacterial activity against multidrug-resistant Staphylococcus aureus isolate 85 in presence of methicillin by broth microdilution assay; type: functional
Staphylococcus aureus [37] = test: Synergistic antibacterial activity against multidrug-resistant Staphylococcus aureus isolate 3267 in presence of methicillin by broth microdilution assay; type: functional; how it was run: as §1
Staphylococcus aureus [38] = test: Antibacterial activity against multidrug-resistant Staphylococcus aureus isolate 2901 by broth microdilution assay; type: functional; how it was run: as §3
Staphylococcus aureus [39] = test: Synergistic antibacterial activity against multidrug-resistant Staphylococcus aureus isolate 2973 in presence of meropenem by broth microdilution assay; type: functional; how it was run: as §1

SMILES: CCCCCCCCCNc1ccc(F)c(C(N)=O)c1F
- fractional inhibitory concentration index (FICI) (Staphylococcus aureus [1]): 0.6
- fractional inhibitory concentration index (FICI) (Staphylococcus aureus [2]): 1.1
- MIC (Staphylococcus aureus [3]): 1 µg/mL
- fractional inhibitory concentration index (FICI) (Staphylococcus aureus [4]): 0.3
- MIC (Staphylococcus aureus [5]): 4 µg/mL
- MIC (Staphylococcus aureus [6]): 1020 µg/mL (≈ 3430 µM)
- fractional inhibitory concentration index (FICI) (Staphylococcus aureus [7]): 0.5
- MIC (Staphylococcus aureus [8]): 32 µg/mL (≈ 107 µM)
- MIC (Staphylococcus aureus [9]): 4 µg/mL
- MIC (Staphylococcus aureus [10]): 2 µg/mL
- fractional inhibitory concentration index (FICI) (Staphylococcus aureus [11]): 0
- AUC(0-inf) [12]: 10300 ng·h/mL
- MIC (Staphylococcus aureus [13]): 4 µg/mL
- fractional inhibitory concentration index (FICI) (Staphylococcus aureus [14]): 0.8
- fractional inhibitory concentration index (FICI) (Staphylococcus aureus [15]): 1
- MIC (Staphylococcus aureus [16]): 8 µg/mL
- MIC (Staphylococcus aureus [17]): 2 µg/mL
- fractional inhibitory concentration index (FICI) (Staphylococcus aureus [18]): 10
- MIC (Staphylococcus aureus [19]): 32 µg/mL (≈ 107 µM)
- MIC (Staphylococcus aureus [20]): 128 µg/mL (≈ 429 µM)
- fractional inhibitory concentration index (FICI) (Staphylococcus aureus [21]): 0.1
- MIC (Staphylococcus aureus [22]): 4 µg/mL
- fractional inhibitory concentration index (FICI) (Staphylococcus aureus [23]): 2.3
- MIC (Staphylococcus aureus [24]): 4 µg/mL
- fractional inhibitory concentration index (FICI) (Staphylococcus aureus [25]): 0.6
- fractional inhibitory concentration index (FICI) (Staphylococcus aureus [26]): 0
- MIC (Staphylococcus aureus [27]): 2 µg/mL
- MIC (Staphylococcus aureus [28]): 16 µg/mL
- MIC (Staphylococcus aureus [29]): 2 µg/mL
- MIC (Staphylococcus aureus [30]): 2 µg/mL
- MIC (Staphylococcus aureus [31]): 8 µg/mL (≈ 26.8 µM)
- fractional inhibitory concentration index (FICI) (Staphylococcus aureus [32]): 0.3
- fractional inhibitory concentration index (FICI) (Staphylococcus aureus [33]): 1.3
- fractional inhibitory concentration index (FICI) (Staphylococcus aureus [34]): 1.1
- MIC (Staphylococcus aureus [35]): 8 µg/mL
- MIC (Staphylococcus aureus [36]): 4 µg/mL
- MIC (Staphylococcus aureus [37]): 4 µg/mL
- MIC (Staphylococcus aureus [38]): 512 µg/mL (≈ 1720 µM)
- MIC (Staphylococcus aureus [39]): 4 µg/mL
